ChEMBL document CHEMBL2331156, “Growth inhibition of human colon carcinoma cells by sesquiterpenoids and tetralones of Zygogynum calothyrsum” (2013)

Experiments:
COLO 205 = assay: Cytotoxicity against human COLO205 cells after 48 hrs by XTT assay; type: functional; settings: COLO 205, 48 h
Method in brief: (§1)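 Two-day XTT colorimetric assay run on COLO205 and KM12 in parallel. Cells kept in RPMI-1640 with phenol red, 2mM L-glutamine and 10% FBS at 37 °C, 5% CO₂, and discarded after 25 passages. For the assay, cells were harvested into phenol-red-free medium without antibiotics and plated at 5,000 cells/well. After 24 hrs of incubation, samples were added as eight 2-fold serial dilutions. Values are the average of at least two tests.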

KM12 = assay: Cytotoxicity against human KM12 cells after 48 hrs by XTT assay; type: functional; settings: KM12, 48 h; method in brief: as §1

Row | SMILES | GI50 (COLO 205) [µM] | GI50 (KM12) [µM]
1 | CC1(C)CC[C@@H](OC(=O)/C=C/c2ccc(O)cc2)[C@]2(C)[C@@H]3C(=CC[C@@H]12)CO[C@@H]3O | 18 | 14
2 | CC1(C)CC[C@@H](OC(=O)/C=C/c2ccc(O)cc2)[C@]2(C)[C@@H]3C(=CC[C@@]12O)CO[C@@H]3O | 29 | 25
3 | CO[C@H]1O[C@H](OC)[C@H]2C1=CC[C@H]1C(C)(C)CC[C@@H](OC(=O)/C=C/c3ccc(O)cc3)[C@]21C | > 45 | > 45
4 | CC1(C)CC[C@@H](OC(=O)/C=C/c2ccc(O)cc2)[C@]2(C)[C@@H](C=O)C(C=O)=CC[C@@H]12 | 29 | 25
5 | C=C(C)C1Cc2c(cc3c(c2O)C(=O)C[C@H](c2ccc(O)cc2)C3)O1 (stereo not given in full) | 35 | 29
6 | COc1ccc([C@H]2CC(=O)c3c(cc4c(c3O)C=CC(C)(C)O4)C2)cc1O | 11 | 17
7 | COc1cc(O)c2c(c1)C[C@@H](c1ccc(O)c(O)c1)CC2=O [CALOTHYRLONE A] | > 67 | > 67
8 | CC1(C)CCC[C@]2(C)[C@H]3COC(=O)C3=CC[C@@H]12 [CINNAMOLIDE] | > 85 | > 85
9 | C=C(C)C1Cc2c(cc3c(c2O)C(=O)C[C@H](c2ccc(O)c(O)c2)C3)O1 (stereo not given in full) [ISOZYGOLONE A] | 32 | 32
10 | CC1(C)C=Cc2c(cc3c(c2O)C(=O)C[C@H](c2ccc(O)c(O)c2)C3)O1 [ZYGOLONE A] | 17 | 14
